Laboratory results published in ChEMBL document CHEMBL4308847, “Discovery, Structure-Activity Relationship, and Biological Characterization of a Novel Series of 6-((1 H-Pyrazolo[4,3- b]pyridin-3-yl)amino)-benzo[ d]isothiazole-3-carboxamides as Positive Allosteric Modulators of the Metabotropic Glutamate Receptor 4 (mGlu4)” (J Med Chem, 2018).
The source made the active and inactive calls. No cut-off for these calls is given here.

Assays:
[1] = Brain to plasma partition coefficient, Kp of the compound in Sprague-Dawley rat model of haloperidol-induced catalepsy at 10 mg/kg, po; type: ADME, organism-based; conditions: brain and plasma
In short: (§1)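 Male Sprague-Dawley rats given haloperidol 0.75 mg/kg i.p., then returned to cages for 60 min. Compound 10 mg/kg was dosed orally 30 min before catalepsy testing. Plasma, brain and CSF were then assayed, and free levels reported.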

[2] = Half life in rat administered as iv cassette dose; type: ADME, organism-based; conditions: in vivo
In short: (§2)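 IV cassette in male Sprague-Dawley rats (~300 g, n = 1 per experiment), cannulated in carotid artery and jugular vein and acclimated about one week. Plasma clearance, Vss, t1/2 and MRT were derived.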

[3] = target: Metabotropic glutamate receptor 2 (Rattus norvegicus) (UniProt P31421); assay: Allosteric modulation of rat mGlu2 receptor expressed in HEK cells co-expressing GIRK1/2 assessed as change in glutamate-induced thallium flux preincubated for 2.5 mins followed by glutamate addition by FluoZin-2-AM dye based fluorescence assay; type: cell-based
Sequence of Metabotropic glutamate receptor 2 (Rattus norvegicus) (P31421 19-872 limits assumed): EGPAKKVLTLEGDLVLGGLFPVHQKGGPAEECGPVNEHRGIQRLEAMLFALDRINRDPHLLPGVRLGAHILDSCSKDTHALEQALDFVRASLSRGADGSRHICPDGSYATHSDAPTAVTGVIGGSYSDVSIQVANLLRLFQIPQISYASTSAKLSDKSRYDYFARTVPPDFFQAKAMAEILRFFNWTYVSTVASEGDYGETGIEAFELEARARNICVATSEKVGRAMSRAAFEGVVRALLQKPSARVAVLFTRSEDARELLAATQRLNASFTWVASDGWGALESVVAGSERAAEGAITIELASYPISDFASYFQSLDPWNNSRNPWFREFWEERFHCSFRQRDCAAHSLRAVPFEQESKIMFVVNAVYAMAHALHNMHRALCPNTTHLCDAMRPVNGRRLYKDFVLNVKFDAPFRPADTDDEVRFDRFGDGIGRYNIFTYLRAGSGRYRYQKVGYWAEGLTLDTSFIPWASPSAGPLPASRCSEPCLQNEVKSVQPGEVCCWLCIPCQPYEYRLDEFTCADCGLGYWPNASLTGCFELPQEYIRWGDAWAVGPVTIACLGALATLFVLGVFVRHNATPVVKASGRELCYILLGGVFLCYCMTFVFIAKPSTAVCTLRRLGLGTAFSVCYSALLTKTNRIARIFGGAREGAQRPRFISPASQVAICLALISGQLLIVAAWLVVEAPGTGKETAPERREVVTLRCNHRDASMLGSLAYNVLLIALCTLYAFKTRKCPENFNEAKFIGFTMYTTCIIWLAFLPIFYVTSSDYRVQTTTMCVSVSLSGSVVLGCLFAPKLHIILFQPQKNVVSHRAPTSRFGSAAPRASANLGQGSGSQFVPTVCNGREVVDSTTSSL
In short: (§3)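 HEK cells expressing GIRK1/2 plus rat mGlu2, mGlu3, mGlu7 or mGlu8, plated at 15,000 cells/well. Thallium flux was read with a double addition: 10 μM compound, then 2.5 min later a full agonist concentration-response. The agonist was glutamate, or L-AP4 for mGlu7. A left shift of more than 2-fold counted as potentiation. A right shift of more than 2-fold, or a ≥75% drop in maximum response, counted as antagonism.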

Cytochrome P450 3A4 = Cytochrome P450 3A4 (Homo sapiens, UniProt P08684); assay: Inhibition of CYP3A4 in human liver microsomes using midazolam as substrate preincubated for 15 mins followed by substrate addition and measured after 8 mins by LC-MS/MS analysis; type: ADME
Sequence of Cytochrome P450 3A4 (P08684 whole entry): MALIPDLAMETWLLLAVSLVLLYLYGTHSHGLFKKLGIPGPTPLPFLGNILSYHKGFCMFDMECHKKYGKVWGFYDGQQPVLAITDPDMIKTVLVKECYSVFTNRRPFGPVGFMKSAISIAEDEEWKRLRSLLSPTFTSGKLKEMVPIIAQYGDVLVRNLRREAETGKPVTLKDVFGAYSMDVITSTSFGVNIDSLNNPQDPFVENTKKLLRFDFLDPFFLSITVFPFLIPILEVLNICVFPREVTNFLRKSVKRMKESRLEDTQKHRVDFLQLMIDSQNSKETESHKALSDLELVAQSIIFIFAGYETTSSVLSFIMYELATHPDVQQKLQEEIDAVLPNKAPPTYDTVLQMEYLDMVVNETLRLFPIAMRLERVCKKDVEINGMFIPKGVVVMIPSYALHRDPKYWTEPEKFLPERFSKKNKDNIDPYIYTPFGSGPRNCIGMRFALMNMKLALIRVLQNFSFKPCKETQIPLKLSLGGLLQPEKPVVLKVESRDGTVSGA

P-gp [4] = assay: Permeability from basolateral to apical side in MDCK cells harboring P-gp; type: ADME, cell-based, Canis lupus familiaris; conditions: dog, MDCK-MDR1; read-out: permeability
P-gp [5] = assay: Efflux ratio of permeability in MDCK cells harboring P-gp; type: ADME, cell-based, Canis lupus familiaris; conditions: dog, MDCK-MDR1
[6] = target: Metabotropic glutamate receptor 7 (Rattus norvegicus) (UniProt P35400); assay: Allosteric modulation of rat mGlu7 receptor expressed in HEK cells co-expressing GIRK1/2 assessed as change in glutamate-induced thallium flux preincubated for 2.5 mins followed by glutamate addition by FluoZin-2-AM dye based fluorescence assay; type: cell-based
Sequence of Metabotropic glutamate receptor 7 (Rattus norvegicus) (P35400 whole entry): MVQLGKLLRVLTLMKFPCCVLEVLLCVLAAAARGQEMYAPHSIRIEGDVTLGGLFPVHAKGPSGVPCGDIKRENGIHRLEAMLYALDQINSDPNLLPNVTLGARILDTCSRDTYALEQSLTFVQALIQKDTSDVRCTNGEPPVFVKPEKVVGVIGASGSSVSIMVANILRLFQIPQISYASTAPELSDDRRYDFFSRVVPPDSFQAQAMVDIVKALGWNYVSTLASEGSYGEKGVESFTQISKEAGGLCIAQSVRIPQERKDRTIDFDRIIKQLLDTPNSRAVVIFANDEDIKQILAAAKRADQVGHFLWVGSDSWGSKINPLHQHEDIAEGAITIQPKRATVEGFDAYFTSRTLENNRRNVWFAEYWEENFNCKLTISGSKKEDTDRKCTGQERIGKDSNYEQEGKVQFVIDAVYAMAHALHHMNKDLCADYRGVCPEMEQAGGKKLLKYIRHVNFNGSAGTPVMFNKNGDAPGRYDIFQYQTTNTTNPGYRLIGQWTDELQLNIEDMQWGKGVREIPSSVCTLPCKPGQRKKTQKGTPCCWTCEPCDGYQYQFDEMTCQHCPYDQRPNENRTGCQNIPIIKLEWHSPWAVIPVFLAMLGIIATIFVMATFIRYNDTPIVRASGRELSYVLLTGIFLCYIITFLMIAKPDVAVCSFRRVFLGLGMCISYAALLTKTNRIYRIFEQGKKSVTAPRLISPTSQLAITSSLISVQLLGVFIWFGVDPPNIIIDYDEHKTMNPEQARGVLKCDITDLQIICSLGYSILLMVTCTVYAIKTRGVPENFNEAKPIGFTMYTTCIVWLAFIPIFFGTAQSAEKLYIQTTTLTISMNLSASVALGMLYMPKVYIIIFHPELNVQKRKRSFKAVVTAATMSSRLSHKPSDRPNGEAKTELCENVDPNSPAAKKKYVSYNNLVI

[7] = target: Metabotropic glutamate receptor 5 (Rattus norvegicus) (UniProt P31424); assay: Allosteric modulation of rat mGlu5 receptor assessed as change in glutamate-induced calcium mobilization at 10 uM preincubated for 2.5 mins followed by glutamate addition by Fluo-4-AM dye based fluorescence assay; type: functional
Sequence of Metabotropic glutamate receptor 5 (Rattus norvegicus) (P31424 21-1203 limits assumed): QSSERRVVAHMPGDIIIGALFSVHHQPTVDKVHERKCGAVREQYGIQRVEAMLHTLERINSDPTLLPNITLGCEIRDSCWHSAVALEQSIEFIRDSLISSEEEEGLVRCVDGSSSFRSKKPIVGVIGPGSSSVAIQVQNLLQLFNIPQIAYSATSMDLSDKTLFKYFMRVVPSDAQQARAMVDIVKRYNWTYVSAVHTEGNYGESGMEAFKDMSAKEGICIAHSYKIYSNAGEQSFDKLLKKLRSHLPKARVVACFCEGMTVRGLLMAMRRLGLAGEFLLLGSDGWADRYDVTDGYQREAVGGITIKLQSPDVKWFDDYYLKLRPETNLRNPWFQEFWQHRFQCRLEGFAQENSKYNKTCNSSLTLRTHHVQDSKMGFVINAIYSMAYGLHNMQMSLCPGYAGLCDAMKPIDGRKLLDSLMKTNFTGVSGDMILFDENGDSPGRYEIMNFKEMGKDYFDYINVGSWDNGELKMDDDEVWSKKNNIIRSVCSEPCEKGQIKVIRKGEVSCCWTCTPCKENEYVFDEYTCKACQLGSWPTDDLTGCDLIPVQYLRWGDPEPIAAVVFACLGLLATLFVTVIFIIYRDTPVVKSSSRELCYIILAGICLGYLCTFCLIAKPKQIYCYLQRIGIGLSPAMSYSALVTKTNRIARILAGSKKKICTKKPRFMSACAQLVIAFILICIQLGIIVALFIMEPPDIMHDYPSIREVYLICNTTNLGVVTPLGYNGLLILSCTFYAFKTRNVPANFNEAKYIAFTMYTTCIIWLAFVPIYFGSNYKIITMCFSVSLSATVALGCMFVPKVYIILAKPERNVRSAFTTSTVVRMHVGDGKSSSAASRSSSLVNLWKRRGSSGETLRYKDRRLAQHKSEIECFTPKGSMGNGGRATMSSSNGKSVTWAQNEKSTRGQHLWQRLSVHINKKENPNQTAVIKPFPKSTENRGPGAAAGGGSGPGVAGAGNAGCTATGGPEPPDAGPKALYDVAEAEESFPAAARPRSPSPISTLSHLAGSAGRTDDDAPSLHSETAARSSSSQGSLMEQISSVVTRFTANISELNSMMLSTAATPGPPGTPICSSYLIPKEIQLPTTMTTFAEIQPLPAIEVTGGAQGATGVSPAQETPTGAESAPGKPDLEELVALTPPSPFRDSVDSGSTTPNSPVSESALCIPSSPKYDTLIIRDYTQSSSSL
In short: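 Human mGlu1 and rat mGlu5 tested by calcium mobilization with a double addition. 10 μM compound was added, then 2.5 min later a full glutamate concentration range. A left shift of more than 2-fold was scored as potentiation. A right shift of more than 2-fold, or a depression of the maximum response by at least 75%, was scored as antagonism.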

[8] = target: Metabotropic glutamate receptor 8 (Rattus norvegicus) (UniProt P70579); assay: Allosteric modulation of rat mGlu8 receptor expressed in HEK cells co-expressing GIRK1/2 assessed as change in glutamate-induced thallium flux preincubated for 2.5 mins followed by glutamate addition by FluoZin-2-AM dye based fluorescence assay; type: cell-based; in short: as §3
Cytochrome P450 1A2 = target: T1, Cytochrome P450 1A2 (Homo sapiens, UniProt P05177); assay: Inhibition of CYP1A2 in human liver microsomes using phenacetin as substrate preincubated for 15 mins followed by substrate addition and measured after 8 mins by LC-MS/MS analysis; type: ADME
T1 sequence (P05177 whole entry): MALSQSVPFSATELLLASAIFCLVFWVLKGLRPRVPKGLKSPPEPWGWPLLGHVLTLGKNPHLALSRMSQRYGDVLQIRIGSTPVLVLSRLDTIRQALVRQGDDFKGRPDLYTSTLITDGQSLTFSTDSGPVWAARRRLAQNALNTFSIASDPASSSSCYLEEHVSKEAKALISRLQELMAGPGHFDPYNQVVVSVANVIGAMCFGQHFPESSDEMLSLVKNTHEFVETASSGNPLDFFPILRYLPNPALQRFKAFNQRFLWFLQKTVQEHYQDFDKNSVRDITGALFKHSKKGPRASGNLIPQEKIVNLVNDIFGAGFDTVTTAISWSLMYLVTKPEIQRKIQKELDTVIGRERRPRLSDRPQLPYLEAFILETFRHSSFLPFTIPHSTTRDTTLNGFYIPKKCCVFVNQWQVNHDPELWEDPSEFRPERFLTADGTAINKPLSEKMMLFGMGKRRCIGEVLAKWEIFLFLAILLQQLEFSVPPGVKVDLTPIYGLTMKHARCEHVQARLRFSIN
In short: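 IC50 for CYP1A2 inhibition determined in human liver microsomes using specific probe substrate-metabolite pairs.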

[9] = Drug uptake in cerebrospinal fluid of Sprague-Dawley rat model of haloperidol-induced catalepsy at 10 mg/kg, po; type: ADME, organism-based; conditions: in vivo, read-out: Drug uptake; in short: as §1
[10] = Fraction unbound in rat plasma after 4 hrs by equilibrium dialysis method; type: ADME, cell-free
[11] = target: Metabotropic glutamate receptor 4 (Homo sapiens, UniProt Q14833); assay: Positive allosteric modulation of human mGlu4 receptor expressed in CHO cells co-expressing Gqi5 assessed as increase in glutamate-induced calcium mobilization preincubated for 142 secs followed by EC20 glutamate addition and measured after 147 secs by Fluo-4-AM dye based fluorescence assay relative to control; type: functional, cell-based
Sequence of Metabotropic glutamate receptor 4 (Q14833 whole entry): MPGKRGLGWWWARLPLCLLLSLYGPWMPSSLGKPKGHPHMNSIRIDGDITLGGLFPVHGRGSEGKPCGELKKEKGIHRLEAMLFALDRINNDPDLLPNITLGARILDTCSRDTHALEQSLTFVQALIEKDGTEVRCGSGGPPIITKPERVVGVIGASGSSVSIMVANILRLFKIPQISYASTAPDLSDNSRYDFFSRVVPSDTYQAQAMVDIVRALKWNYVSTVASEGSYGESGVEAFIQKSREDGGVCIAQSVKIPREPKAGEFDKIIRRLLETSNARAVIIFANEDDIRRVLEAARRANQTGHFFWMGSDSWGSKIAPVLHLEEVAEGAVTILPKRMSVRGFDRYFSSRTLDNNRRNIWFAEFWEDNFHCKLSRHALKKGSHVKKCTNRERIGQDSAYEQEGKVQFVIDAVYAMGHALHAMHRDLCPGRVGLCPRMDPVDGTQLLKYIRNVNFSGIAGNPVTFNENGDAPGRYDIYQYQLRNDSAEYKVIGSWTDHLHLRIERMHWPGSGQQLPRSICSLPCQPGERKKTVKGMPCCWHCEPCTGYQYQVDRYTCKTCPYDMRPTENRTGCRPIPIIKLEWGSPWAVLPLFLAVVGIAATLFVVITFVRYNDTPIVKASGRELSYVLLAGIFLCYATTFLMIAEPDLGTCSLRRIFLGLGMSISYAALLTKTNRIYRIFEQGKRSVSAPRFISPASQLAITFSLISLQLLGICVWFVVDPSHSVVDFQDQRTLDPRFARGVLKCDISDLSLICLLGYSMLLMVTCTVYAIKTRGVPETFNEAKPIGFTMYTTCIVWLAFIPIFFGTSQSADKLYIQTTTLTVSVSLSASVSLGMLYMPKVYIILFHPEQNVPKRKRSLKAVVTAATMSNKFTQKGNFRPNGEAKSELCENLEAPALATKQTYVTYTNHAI
In short: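 CHO cells expressing human mGlu4 and Gqi5, plated at 30,000 cells/well and grown overnight at 37 °C, 5% CO2. Cells were loaded with 1 μM Fluo-4 AM for 45 min at 37 °C in HBSS/20 mM HEPES/2.5 mM probenecid. Compounds were run as 10-point, 1:3 dilution series. After 142 s, EC20 glutamate was added; 147 s later, EC80 glutamate. Fluorescence was normalized to the maximal glutamate response. EC50 and %Glu Max were fitted by four-parameter logistic, with maximum normalized to PHCCC.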

[12] = Clearance in rat administered as iv cassette dose; type: ADME, organism-based; conditions: in vivo; in short: as §2

For `O=C(NC1CC(F)(F)C1)c1nsc2cc(Nc3n[nH]c4cccnc34)ccc12`, the Kp [1] was 0.23, the half-life [2] was 7.42 h and the Activity [3] was “inactive”. For the same compound, the IC50 (Cytochrome P450 3A4) was > 30 µM, the Papp B→A (P-gp [4]) was 5.4 ×10⁻⁶ cm/s and the efflux ratio (P-gp [5]) was 1.9. For the same compound, the Activity [6] was “inactive”, the Activity [7] was “inactive” and the Activity [8] was “inactive”. The IC50 (Cytochrome P450 1A2) was > 30 µM, the concentration [9] was 46 nM and the fraction unbound at 4 h [10] was 0.005. For the same compound, the %max [11] was 50.5% and the clearance [12] was 3.1 mL/min/kg.
